≈ marks a conversion by molar mass, not a printed value.
Columns and labels:
Pichia kudriavzevii [1] = assay: Inhibition of Candida krusei E28 growth for 48 hours in vitro.; format: functional
Procedure, shortened: (§1)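 NCCLS M27-A broth microdilution in RPMI 1640 with L-glutamine and 0.165 M MOPS, pH 7.0. Isolates kept on Sabouraud dextrose agar. Inoculum 5 × 10^3 cfu/mL final. Compounds were diluted in DMSO (≤2% final) and tested in 2-fold dilutions of 1000–0.24 µmol/L. Incubation at 35 °C, OD540 read at 24 and 48 h. MIC = 80% growth inhibition versus control; assays run twice in duplicate.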

Candida albicans [2] = assay: Inhibition of Candida albicans ATCC 44859 growth for 24 hours in vitro.; format: functional; procedure, shortened: as §1
Trichosporon beigelii [3] = assay: Inhibition of Trichosporon beigelli 1188 for 48 hours in vitro.; format: functional
Procedure, shortened: (§2)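 Microdilution following NCCLS M27-A. Medium: RPMI 1640 with L-glutamine, 0.165 M MOPS, pH 7.0. Final inoculum 5 × 10^3 cfu/mL. Compounds dissolved in DMSO, final ≤2%, serially halved from 1000 to 0.24 µmol/L. Incubated at 35 °C and read at 24 and 48 h. MIC defined as 80% inhibition of control growth; run twice in duplicate.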

Candida albicans [4] = assay: Inhibition of Candida albicans ATCC 90028 for 48 hours in vitro.; format: functional; procedure, shortened: as §1
Aspergillus fumigatus [5] = assay: Inhibition of Aspergillus fumigatus 231 growth for 24 hours in vitro.; format: functional
Procedure, shortened: (§3)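 Filamentous isolates tested by microdilution per NCCLS M27-A in RPMI 1640 plus L-glutamine, buffered with 0.165 M MOPS to pH 7.0. Final inoculum 5 × 10^3 cfu/mL. Compounds in DMSO (final ≤2%), 2-fold series over 1000–0.24 µmol/L. Plates held at 35 °C and read visually after 24 and 48 h. MIC taken as 80% inhibition of control growth; determined twice in duplicate.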

Nakaseomyces glabratus [6] = assay: Inhibition of Candida glabrata 20/I growth for 24 hours in vitro.; format: functional; procedure, shortened: as §1
[7] = Inhibition of Trichophyton mentagrophytes 445 growth for 120 hours in vitro.; format: functional, Arthroderma benhamiae
Procedure, shortened: (§4)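 Dermatophyte grown in MOPS-buffered (0.165 M, pH 7.0) RPMI 1640 containing L-glutamine, in an M27-A microdilution format. Inoculum 5 × 10^3 cfu/mL final. Compounds from DMSO stocks (≤2% final), 2-fold dilutions 1000–0.24 µmol/L. Incubated at 35 °C, growth judged visually at 72 and 120 h. MIC endpoint is 80% inhibition relative to control; measured twice in duplicate.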

Candida parapsilosis [8] = assay: Inhibition of Candida parapsilosis ATCC 22019 growth for 48 hours in vitro.; format: functional; procedure, shortened: as §1
Clavispora lusitaniae [9] = assay: Inhibition of Candida lusitaniae 2446/I growth for 24 hours in vitro.; format: functional; procedure, shortened: as §1
Candida tropicalis [10] = assay: Inhibition of Candida tropicalis 156 growth for 48 hours in vitro.; format: functional; procedure, shortened: as §1
Trichosporon beigelii [11] = assay: Inhibition of Trichosporon beigelli 1188 for 24 hours in vitro.; format: functional; procedure, shortened: as §2
Lichtheimia corymbifera [12] = assay: In vitro inhibition of Absidia corymbifera 272 growth for 24 hours.; format: functional; procedure, shortened: as §3
Pichia kudriavzevii [13] = assay: Inhibition of Candida krusei E28 growth for 24 hours in vitro.; format: functional; procedure, shortened: as §1
Clavispora lusitaniae [14] = assay: Inhibition of Candida lusitaniae 2446/I growth for 48 hours in vitro.; format: functional; procedure, shortened: as §1
Candida parapsilosis [15] = assay: Inhibition of Candida parapsilosis ATCC 22019 growth for 24 hours in vitro.; format: functional; procedure, shortened: as §1
[16] = Inhibition of Trichophyton mentagrophytes 445 growth for 72 hours in vitro.; format: functional, Arthroderma benhamiae; procedure, shortened: as §4
Aspergillus fumigatus [17] = assay: Inhibition of Aspergillus fumigatus 231 growth for 48 hours in vitro.; format: functional; procedure, shortened: as §3
Candida albicans [18] = assay: Inhibition of Candida albicans ATCC 90028 for 24 hours in vitro.; format: functional; procedure, shortened: as §1
Candida tropicalis [19] = assay: Inhibition of Candida tropicalis 156 growth for 24 hours in vitro.; format: functional; procedure, shortened: as §1
Nakaseomyces glabratus [20] = assay: Inhibition of Candida glabrata 20/I growth for 48 hours in vitro.; format: functional; procedure, shortened: as §1
Pichia kudriavzevii [21] = assay: Inhibition of Candida krusei ATCC 6258 growth for 24 hours in vitro.; format: functional; procedure, shortened: as §1
Pichia kudriavzevii [22] = assay: Inhibition of Candida krusei ATCC 6258 growth for 48 hours in vitro.; format: functional; procedure, shortened: as §1
Candida albicans [23] = assay: Inhibition of Candida albicans ATCC 44859 growth for 48 hours in vitro.; format: functional; procedure, shortened: as §1
Lichtheimia corymbifera [24] = assay: In vitro inhibition of Absidia corymbifera 272 growth for 48 hours.; format: functional; procedure, shortened: as §3
[25] = Pichia kudriavzevii, 48 h, read-out: MIC
[26] = Candida albicans, ATCC 44859, 24 h, read-out: MIC
[27] = Trichosporon beigelii, 48 h, read-out: MIC
[28] = Candida albicans, ATCC 90028, 48 h, read-out: MIC
[29] = Aspergillus fumigatus, 24 h, read-out: MIC
[30] = Nakaseomyces glabratus, 24 h, read-out: MIC
[31] = Trichophyton benhamiae, 120 h, read-out: MIC
[32] = Lodderomyces parapsilosis, ATCC 22019, 48 h, read-out: MIC
[33] = Clavispora lusitaniae, 24 h, read-out: MIC
[34] = Candida tropicalis, 48 h, read-out: MIC
[35] = Trichosporon beigelii, 24 h, read-out: MIC
[36] = Lichtheimia corymbifera, 24 h, read-out: MIC
[37] = Pichia kudriavzevii, 24 h, read-out: MIC
[38] = Clavispora lusitaniae, 48 h, read-out: MIC
[39] = Lodderomyces parapsilosis, ATCC 22019, 24 h, read-out: MIC
[40] = Trichophyton benhamiae, 72 h, read-out: MIC
[41] = Aspergillus fumigatus, 48 h, read-out: MIC
[42] = Candida albicans, ATCC 90028, 24 h, read-out: MIC
[43] = Candida tropicalis, 24 h, read-out: MIC
[44] = Nakaseomyces glabratus, 48 h, read-out: MIC
[45] = Pichia kudriavzevii, ATCC 6258, 24 h, read-out: MIC
[46] = Pichia kudriavzevii, ATCC 6258, 48 h, read-out: MIC
[47] = Candida albicans, ATCC 44859, 48 h, read-out: MIC
[48] = Lichtheimia corymbifera, 48 h, read-out: MIC

**Q.** Which results are given for `O=C1OC(CO)C=C1c1ccc(Cl)c(Cl)c1` (configuration not stated)?
**A.** MIC (Pichia kudriavzevii [1]; [25]): 250 µM (≈ 64.8 µg/mL); MIC (Candida albicans [2]; [26]): 62.5 µM (≈ 16.2 µg/mL); MIC (Trichosporon beigelii [3]; [27]): > 1000 µM; MIC (Candida albicans [4]; [28]): 500 µM (≈ 130 µg/mL); MIC (Aspergillus fumigatus [5]; [29]): 62.5 µM (≈ 16.2 µg/mL); MIC (Nakaseomyces glabratus [6]; [30]): 62.5 µM (≈ 16.2 µg/mL); MIC [7, 31]: 15.6 µM (≈ 4.05 µg/mL); MIC (Candida parapsilosis [8]; [32]): 500 µM (≈ 130 µg/mL); MIC (Clavispora lusitaniae [9]; [33]): 125 µM (≈ 32.4 µg/mL); MIC (Candida tropicalis [10]; [34]): 500 µM (≈ 130 µg/mL); MIC (Trichosporon beigelii [11]; [35]): 500 µM (≈ 130 µg/mL); MIC (Lichtheimia corymbifera [12]; [36]): 125 µM (≈ 32.4 µg/mL); MIC (Pichia kudriavzevii [13]; [37]): 125 µM (≈ 32.4 µg/mL); MIC (Clavispora lusitaniae [14]; [38]): 250 µM (≈ 64.8 µg/mL); MIC (Candida parapsilosis [15]; [39]): 250 µM (≈ 64.8 µg/mL); MIC [16, 40]: 15.6 µM (≈ 4.05 µg/mL); MIC (Aspergillus fumigatus [17]; [41]): 250 µM (≈ 64.8 µg/mL); MIC (Candida albicans [18]; [42]): 250 µM (≈ 64.8 µg/mL); MIC (Candida tropicalis [19]; [43]): 250 µM (≈ 64.8 µg/mL); MIC (Nakaseomyces glabratus [20]; [44]): 62.5 µM (≈ 16.2 µg/mL); MIC (Pichia kudriavzevii [21]; [45]): 250 µM (≈ 64.8 µg/mL); MIC (Pichia kudriavzevii [22]; [46]): 250 µM (≈ 64.8 µg/mL); MIC (Candida albicans [23]; [47]): 250 µM (≈ 64.8 µg/mL); MIC (Lichtheimia corymbifera [24]; [48]): 125 µM (≈ 32.4 µg/mL)

**Q.** What does the source list for `CC(C)(C)C(=O)OCC1C=C(c2ccc(Cl)c(Cl)c2)C(=O)O1` (stereo in doubt; 2c)?
**A.** MIC (Pichia kudriavzevii [1]): 7.81 uM l-1; MIC (Candida albicans [2]): 0.49 µM (≈ 0.168 µg/mL); MIC (Trichosporon beigelii [3]): 7.81 uM l-1; MIC (Candida albicans [4]): 1.95 µM (≈ 0.669 µg/mL); MIC (Aspergillus fumigatus [5]): 1.95 uM l-1; MIC (Nakaseomyces glabratus [6]): 0.49 µM (≈ 0.168 µg/mL); MIC [7]: 0.49 uM l-1; MIC (Candida parapsilosis [8]): 3.91 uM l-1; MIC (Clavispora lusitaniae [9]): 1.95 uM l-1; MIC (Candida tropicalis [10]): 7.81 uM l-1; MIC (Trichosporon beigelii [11]): 1.95 uM l-1; MIC (Lichtheimia corymbifera [12]): 7.81 uM l-1; MIC (Pichia kudriavzevii [13]): 3.91 uM l-1; MIC (Clavispora lusitaniae [14]): 3.91 uM l-1; MIC (Candida parapsilosis [15]): 3.91 uM l-1; MIC [16]: 0.24 uM l-1; MIC (Aspergillus fumigatus [17]): 3.91 uM l-1; MIC (Candida albicans [18]): 1.95 uM l-1; MIC (Candida tropicalis [19]): 3.91 uM l-1; MIC (Nakaseomyces glabratus [20]): 0.98 uM l-1; MIC (Pichia kudriavzevii [21]): 7.81 uM l-1; MIC (Pichia kudriavzevii [22]): 31.25 uM l-1; MIC (Candida albicans [23]): 1.95 uM l-1; MIC (Lichtheimia corymbifera [24]): 15.63 uM l-1

**Q.** Which MIC (Pichia kudriavzevii [1]; [25]) does the source give for `OC(Cn1cncn1)(Cn1cncn1)c1ccc(F)cc1F` [FLUCONAZOLE] here?
**A.** 32 µM (≈ 9.8 µg/mL)

**Q.** And the MIC (Candida albicans [2]; [26])?
**A.** 0.25 µM (≈ 0.0766 µg/mL)

**Q.** What about the MIC (Trichosporon beigelii [3]; [27]) of the same compound?
**A.** 2 µM (≈ 0.613 µg/mL)

**Q.** And the MIC (Candida albicans [4]; [28])?
**A.** 1 µM (≈ 0.306 µg/mL)

**Q.** What about the MIC (Aspergillus fumigatus [5]; [29]) of the same compound?
**A.** > 128 µM

**Q.** What about the MIC (Nakaseomyces glabratus [6]; [30]) of the same compound?
**A.** 4 µM (≈ 1.23 µg/mL)

**Q.** And the MIC [7, 31]?
**A.** 16 µM (≈ 4.9 µg/mL)

**Q.** And the MIC (Candida parapsilosis [8]; [32])?
**A.** 4 µM (≈ 1.23 µg/mL)

**Q.** What about the MIC (Clavispora lusitaniae [9]; [33]) of the same compound?
**A.** 1 µM (≈ 0.306 µg/mL)

**Q.** And the MIC (Candida tropicalis [10]; [34])?
**A.** > 128 µM

**Q.** What about the MIC (Trichosporon beigelii [11]; [35]) of the same compound?
**A.** 1 µM (≈ 0.306 µg/mL)

**Q.** What about the MIC (Lichtheimia corymbifera [12]; [36]) of the same compound?
**A.** > 128 µM

**Q.** And the MIC (Pichia kudriavzevii [13]; [37])?
**A.** 16 µM (≈ 4.9 µg/mL)

**Q.** What about the MIC (Clavispora lusitaniae [14]; [38]) of the same compound?
**A.** 1 µM (≈ 0.306 µg/mL)

**Q.** And the MIC (Candida parapsilosis [15]; [39])?
**A.** 2 µM (≈ 0.613 µg/mL)

**Q.** And the MIC [16, 40]?
**A.** 8 µM (≈ 2.45 µg/mL)

**Q.** And the MIC (Aspergillus fumigatus [17]; [41])?
**A.** > 128 µM

**Q.** And the MIC (Candida albicans [18]; [42])?
**A.** 0.25 µM (≈ 0.0766 µg/mL)

**Q.** What about the MIC (Candida tropicalis [19]; [43]) of the same compound?
**A.** 0.5 µM (≈ 0.153 µg/mL)

**Q.** And the MIC (Nakaseomyces glabratus [20]; [44])?
**A.** 16 µM (≈ 4.9 µg/mL)

**Q.** What about the MIC (Pichia kudriavzevii [21]; [45]) of the same compound?
**A.** 32 µM (≈ 9.8 µg/mL)

**Q.** What about the MIC (Pichia kudriavzevii [22]; [46]) of the same compound?
**A.** 64 µM (≈ 19.6 µg/mL)

**Q.** And the MIC (Candida albicans [23]; [47])?
**A.** 0.5 µM (≈ 0.153 µg/mL)

**Q.** And the MIC (Lichtheimia corymbifera [24]; [48])?
**A.** > 128 µM

— ChEMBL document CHEMBL1134691, “3-Phenyl-5-acyloxymethyl-2H,5H-furan-2-ones: synthesis and biological activity of a novel group of potential antifungal drugs” (2001)
